From ChEMBL document CHEMBL1127301, “Carbonyl-containing bisphosphonate esters as novel antiinflammatory and antiarthritic agents” (1994)
Values joined by “and” are separate entries in the source; they are usually repeats but may differ in a detail not shown here. Equal entries are not always repeated.

Key:
Format in all cases: functional
Mus musculus [1] = test: Decreased wet tissue weight of DTH-GRA from mice was determined after (sc) administration of a dose of 100 mg/kg after 9 days; conditions: for inhibition in vivo at 100 mg/kg: Mus musculus, sc, 216 h
Outline: (§1)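 Groups of 10 female CF-1 mice (25 g) were sensitized sc over the inguinal node with mBSA/Freund's incomplete adjuvant/dextran. Three weeks later, two 6 mm hydroxyapatite discs soaked in mBSA (30 mg/mL) were implanted sc in the dorsum. Drug was given sc in the scruff. After 9 days, granulomas were excised and wet/dry weights compared with vehicle controls as percent inhibition.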

Mus musculus [2] = test: Compound was tested for the suppression of Antigen-Induced Arthritis in mice after 28 days, which were dosed 10 mg/kg subcutaneously; conditions: sc, 672 h, route subcutaneous
Outline: (§2)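 mBSA-sensitized mice were boosted after 7 days and, 14 days later, challenged intraarticularly with 200 μg mBSA in saline in the left rear stifle. Drug in sterile saline was given sc in the scruff from day 0 on a 5-of-7-day regimen to day 28. H&E sagittal joint sections were graded 1–5 for inflammation, pannus, and cartilage/bone erosion; results are percent inhibition.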

Mus musculus [3] = test: Decreased dry tissue weight of DTH-GRA from mice was determined after (sc) administration of a dose of 10 mg/kg after 9 days; outline: as §1
Mus musculus [4] = test: Decreased wet tissue weight of DTH-GRA from mice was determined after (sc) administration of a dose of 10 mg/kg after 9 days; outline: as §1
Mus musculus [5] = test: Compound was tested for the suppression of Antigen-Induced Arthritis in mice after 28days, which were dosed 100 mg/kg subcutaneously;; conditions: sc, 672 h, route subcutaneous; outline: as §2
Mus musculus [6] = test: Compound was tested for the suppression of Antigen-Induced Arthritis in mice after 28days, at a dose of 100 mg/kg administered subcutaneously; p<0.001; conditions: sc, 672 h, route subcutaneous; outline: as §2
Mus musculus [7] = test: Compound was tested for the suppression of Antigen-Induced Arthritis in mice after 28days, which were dosed 100 mg/kg subcutaneously; conditions: sc, 672 h, route subcutaneous; outline: as §2
Mus musculus [8] = test: Decreased dry tissue weight of DTH-GRA from mice was determined after (sc) administration of a dose of 100 mg/kg after 9 days; conditions: 216 h; outline: as §1
Mus musculus [9] = test: Compound was tested for the suppression of Antigen-Induced Arthritis in mice after 28days, at a dose of 100 mg/kg administered subcutaneously; conditions: sc, 672 h, route subcutaneous; outline: as §2
Mus musculus [10] = test: Compound was tested for the suppression of Antigen-Induced Arthritis in mice after 28 days, at a dose of 25 mg/kg administered subcutaneously; conditions: sc, 672 h, route subcutaneous; outline: as §2
Mus musculus [11] = test: Compound was tested for the suppression of Antigen-Induced Arthritis in mice after 28 days, at a dose of 50 mg/kg administered subcutaneously; conditions: sc, 672 h, route subcutaneous; outline: as §2
Mus musculus [12] = test: Compound was tested for the suppression of Antigen-Induced Arthritis in mice after 28days, at a dose of 10 mg/kg administered subcutaneously; conditions: sc, 672 h, route subcutaneous; outline: as §2
Mus musculus [13] = test: Decreased dry tissue weight of DTH-GRA from mice was determined after (sc) administration of a dose of 25 mg/kg
Outline: (§3)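 Groups of 10 female CF-1 mice (25 g) sensitized sc over the inguinal lymph node with mBSA emulsion (saline, Freund's incomplete adjuvant, dextran). Three weeks later, two hydroxyapatite discs (6 mm) soaked in mBSA (30 mg/mL saline) implanted sc bilaterally in the dorsum. Compound given sc in scruff of neck in saline vehicle. Granulomas excised after 9 days; wet and dry weights expressed as percent inhibition versus vehicle-dosed controls.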

Mus musculus [14] = test: Decreased dry tissue weight of DTH-GRA from mice was determined after (sc) administration of a dose of 200 mg/kg; outline: as §3
Mus musculus [15] = test: Decreased wet tissue weight of DTH-GRA from mice was determined after (sc) administration of a dose of 100 mg/kg; outline: as §3
Mus musculus [16] = test: Decreased wet tissue weight of DTH-GRA from mice was determined after (sc) administration of a dose of 25 mg/kg; outline: as §3
Mus musculus [17] = test: Decreased dry tissue weight of DTH-GRA from mice was determined after (sc) administration of a dose of 50 mg/kg; outline: as §3
Mus musculus [18] = test: Decreased wet tissue weight of DTH-GRA from mice was determined after (sc) administration of a dose of 200 mg/kg; outline: as §3
Mus musculus [19] = test: Decreased wet tissue weight of DTH-GRA from mice was determined after (sc) administration of a dose of 50 mg/kg; outline: as §3
Mus musculus [20] = test: Decreased dry tissue weight of DTH-GRA from mice was determined after (sc) administration of a dose of 100 mg/kg; outline: as §3

CCOP(=O)(OCC)C(CC1CCCC(c2ccccc2)C1=O)P(=O)(OCC)OCC (centres undefined)
inhibition in vivo at 100 mg/kg (Mus musculus [1]): 50%

CCOC(=O)C(CC(P(=O)(OCC)OCC)P(=O)(OCC)OCC)C(=O)c1ccccc1 (centres undefined)
inhibition in vivo at 100 mg/kg (Mus musculus [1]): 77%

CCOP(=O)(OCC)C(CC(=O)C(=O)c1ccccc1)P(=O)(OCC)OCC
inhibition in vivo at 10 mg/kg (Mus musculus [2]): 12%
Inhibition (Mus musculus [3]): 45% and 54% and 49% and 38% and 27%
Inhibition (Mus musculus [4]): 56% and 49% and 43% and 28%
inhibition in vivo at 100 mg/kg (Mus musculus [1]): 49%

CCOP(=O)(OCC)C(CC(C(=O)OC)c1ccccc1O)P(=O)(OCC)OCC (centres undefined)
inhibition in vivo at 100 mg/kg (Mus musculus [1]): 5%

CCOP(=O)(OCC)C(CC1Cc2ccccc2C1=O)P(=O)(OCC)OCC (centres undefined)
inhibition in vivo at 100 mg/kg (Mus musculus [1]): 0%

CCOP(=O)(OCC)C(CC(C(=O)Nc1ccccc1)C(=O)c1ccccc1)P(=O)(OCC)OCC (centres undefined)
inhibition in vivo at 100 mg/kg (Mus musculus [1]): 3%

CCOP(=O)(OCC)C(CC1CCCC(C)C1=O)P(=O)(OCC)OCC (centres undefined)
inhibition in vivo at 100 mg/kg (Mus musculus [5]): 46%
inhibition in vivo at 100 mg/kg (Mus musculus [1]): 25%

CCOP(=O)(OCC)C(CC(C#N)c1cccc2ccccc12)P(=O)(OCC)OCC (centres undefined)
inhibition in vivo at 100 mg/kg (Mus musculus [1]): 0%

CCOP(=O)(OCC)C(CC1C(=O)c2ccccc2SC1C)P(=O)(OCC)OCC (centres undefined)
inhibition in vivo at 100 mg/kg (Mus musculus [1]): 33%

CCOP(=O)(OCC)C(CC(C(=O)OC)c1ccccc1)P(=O)(OCC)OCC (centres undefined)
inhibition in vivo at 100 mg/kg (Mus musculus [6]): 38%
inhibition in vivo at 100 mg/kg (Mus musculus [1]): 8%

CCOP(=O)(OCC)C1(P(=O)(OCC)OCC)CC(C(=O)c2ccccc2)=NN1
inhibition in vivo at 100 mg/kg (Mus musculus [1]): 31%

CCOP(=O)(OCC)C(CC(C(=O)c1ccc(OC)cc1)c1ccccn1)P(=O)(OCC)OCC (centres undefined)
inhibition in vivo at 100 mg/kg (Mus musculus [1]): 34%

CCOP(=O)(OCC)C(C[C@H]1C(=O)c2ccccc2O[C@H]1c1ccccc1)P(=O)(OCC)OCC
inhibition in vivo at 100 mg/kg (Mus musculus [1]): 0%

CCOP(=O)(OCC)C(CC(C#N)c1cccs1)P(=O)(OCC)OCC (centres undefined)
inhibition in vivo at 100 mg/kg (Mus musculus [1]): 40%

CCOP(=O)(OCC)C(CC1Sc2ccccc2C1=O)P(=O)(OCC)OCC (centres undefined)
inhibition in vivo at 100 mg/kg (Mus musculus [1]): 27%

CCOP(=O)(OCC)C(CC1COc2ccccc2C1=O)P(=O)(OCC)OCC (centres undefined)
inhibition in vivo at 100 mg/kg (Mus musculus [1]): 67%

CCOP(=O)(OCC)C(CC1C(=O)c2ccccc2OC1c1ccccc1)P(=O)(OCC)OCC (centres undefined)
inhibition in vivo at 100 mg/kg (Mus musculus [7]): 21%
inhibition in vivo at 100 mg/kg (Mus musculus [8]): 47%
inhibition in vivo at 100 mg/kg (Mus musculus [1]): 46%

CCOP(=O)(OCC)C(CC1CSc2ccc(C)cc2C1=O)P(=O)(OCC)OCC (centres undefined)
inhibition in vivo at 100 mg/kg (Mus musculus [9]): 21%
inhibition in vivo at 100 mg/kg (Mus musculus [1]): 28%

CCOP(=O)(OCC)C(C[C@@H]1C(=O)c2ccccc2O[C@H]1c1ccccc1)P(=O)(OCC)OCC
inhibition in vivo at 100 mg/kg (Mus musculus [1]): 67%

CCOP(=O)(OCC)C(CC(C(=O)c1ccccc1)c1ccccc1)P(=O)(OCC)OCC (centres undefined)
inhibition in vivo at 25 mg/kg (Mus musculus [10]): 55%
inhibition in vivo at 100 mg/kg (Mus musculus [7]): 52%
Inhibition (Mus musculus [3]): 57% and 48% and 38%
inhibition in vivo at 50 mg/kg (Mus musculus [11]): 53%
Inhibition (Mus musculus [1]; 100 mg/kg): 51% and 44% and 35%
inhibition in vivo at 100 mg/kg (Mus musculus [1]): 48%

CCOP(=O)(OCC)C(CC(C#N)c1ccccn1)P(=O)(OCC)OCC (centres undefined)
inhibition in vivo at 10 mg/kg (Mus musculus [12]): 2%

O=P(O)(O)C(Cl)(Cl)P(=O)(O)O [CLODRONIC ACID]
inhibition in vivo at 25 mg/kg (Mus musculus [13]): 45%
inhibition in vivo at 200 mg/kg (Mus musculus [14]): 59%
inhibition in vivo at 100 mg/kg (Mus musculus [15]): 61%
inhibition in vivo at 25 mg/kg (Mus musculus [16]): 45%
inhibition in vivo at 100 mg/kg (Mus musculus [8]): 50%
inhibition in vivo at 50 mg/kg (Mus musculus [17]): 47%
inhibition in vivo at 200 mg/kg (Mus musculus [18]): 55%
inhibition in vivo at 50 mg/kg (Mus musculus [19]): 48%
inhibition in vivo at 100 mg/kg (Mus musculus [1]): 45%
inhibition in vivo at 100 mg/kg (Mus musculus [20]): 63%
